Test results taken from the RNAGym collection of RNA variant scans (doi:10.1126/science.aae0568).
This sample holds only a part of the variants without activity.

B1: tRNA (parent)
chain: GUUCCGUUGGCGUAAUGGUAACGCGUCUCCCUCCUAAGGAGAAGACUGCGGGUUCGAGUCCCGUACGGAACG

Variants of: B1
Experiment: yeast fitness relative to wild type (ratio to wild type); higher = fitter; tRNA-Arg(CCU), competitive growth, 37 C, YPD
Summary of the method: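 Variants of the tRNA-Arg(CCU) gene were chemically synthesised with a 3% per-site mutation rate across 69 sites and placed at the native genomic locus in Saccharomyces cerevisiae. Six parallel replicates of the pooled strains were competed in YPD at 37°C for 24 hours, and gene amplicons from the start and end populations were read by 100-nucleotide paired-end sequencing. Darwinian fitness relative to wild type was derived from changes in genotype frequencies. Genotypes required ≥ 100 starting reads, and estimates < 0.5 were set to 0.5.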
With C24A C27G C29G the yeast fitness was 0.639. C24A C27G C29G G52C gave a yeast fitness of 0.996. C24A C27U showed a yeast fitness of 0.702. With C24A C27U C29G G44C G68C the yeast fitness was no more than 0.5. C24A C27U C29G G44C U59C G67A showed a yeast fitness of no more than 0.5. Work on C24A C27U C30U G52C yielded a yeast fitness of 0.596. C24A C27U C61A gave a yeast fitness of no more than 0.5. Variant C24A C27U U28G has a yeast fitness of 0.511. Work on C24A C27U U28G G68U yielded a yeast fitness of 0.529. For C24A C27U U54C U59C, the yeast fitness was 0.551. In the case of C24A C27U U54C U59C G68U, the yeast fitness is reported as no more than 0.5. Work on C24A C29A G44A C46G yielded a yeast fitness of 0.583. C24A C29G A43C C60U showed a yeast fitness of 0.648. Variant C24A C29G A45G C62A A69C has a yeast fitness of 0.52. For C24A C29G A45G U54A, the yeast fitness was no more than 0.5. C24A C29G A69G gave a yeast fitness of no more than 0.5. With C24A C29G C30G C49U the yeast fitness was no more than 0.5. With C24A C29G C33G the yeast fitness was 0.619. With C24A C29G C60U the yeast fitness was no more than 0.5. For C24A C29G G51C U54A, the yeast fitness was no more than 0.5. With C24A C29G U35A A43C the yeast fitness was 0.929. For C24A C29G U35A A57U, the yeast fitness was 0.515. Variant C24A C29G U35G A36C has a yeast fitness of no more than 0.5. C24A C29U gave a yeast fitness of 0.643. C24A C29U A36U C55U gave a yeast fitness of no more than 0.5. For C24A C29U A37U C60A C66U, the yeast fitness was no more than 0.5. Variant C24A C29U C61U C66G has a yeast fitness of 0.544. C24A C29U G50A gave a yeast fitness of no more than 0.5. For C24A C29U G50A A65G C66U, the yeast fitness was no more than 0.5. For C24A C30G, the yeast fitness was no more than 0.5. In the case of C24A C30U A36G C46A, the yeast fitness is reported as 0.579. In the case of C24A C30U A45G A57U C62U, the yeast fitness is reported as 0.614. C24A C30U A57U C62A gave a yeast fitness of no more than 0.5. Work on C24A C30U A65G A69U yielded a yeast fitness of no more than 0.5. In the case of C24A C30U C34A A45G A57U C62U, the yeast fitness is reported as no more than 0.5. C24A C30U C62U showed a yeast fitness of 0.511. C24A C30U G38C G58C showed a yeast fitness of no more than 0.5. C24A C30U U64G gave a yeast fitness of no more than 0.5. Variant C24A C31A A43U C55U has a yeast fitness of 0.674. C24A C31A A65C showed a yeast fitness of no more than 0.5. C24A C31A C33A C60A gave a yeast fitness of no more than 0.5. In the case of C24A C31A C55A, the yeast fitness is reported as no more than 0.5. Work on C24A C31A G63U U64G yielded a yeast fitness of no more than 0.5. C24A C31G C34U gave a yeast fitness of 0.616. Work on C24A C31G C34U G68A yielded a yeast fitness of no more than 0.5. In the case of C24A C31G C66A, the yeast fitness is reported as no more than 0.5. Work on C24A C31G G38C yielded a yeast fitness of no more than 0.5. With C24A C31G G51C C55U G58C the yeast fitness was no more than 0.5. C24A C31G G51C C55U G58C A70U showed a yeast fitness of no more than 0.5. C24A C31U A36G A37G G48A U53G showed a yeast fitness of 0.653. In the case of C24A C31U A42C, the yeast fitness is reported as 0.529. C24A C31U A42C A65C showed a yeast fitness of no more than 0.5. Work on C24A C31U A42C C66U yielded a yeast fitness of no more than 0.5. Work on C24A C31U A42C G50A yielded a yeast fitness of no more than 0.5. In the case of C24A C31U A42C U47C, the yeast fitness is reported as no more than 0.5. C24A C31U A42C U64A gave a yeast fitness of no more than 0.5. In the case of C24A C31U C55A C60A, the yeast fitness is reported as no more than 0.5. With C24A C31U G38A G58C the yeast fitness was no more than 0.5. In the case of C24A C31U G56C, the yeast fitness is reported as no more than 0.5. With C24A C33A C46U G67U the yeast fitness was no more than 0.5. C24A C33A C66A showed a yeast fitness of 0.533. With C24A C33A G51C C62U the yeast fitness was no more than 0.5. With C24A C33G A40C C55U G67A the yeast fitness was no more than 0.5. Variant C24A C33G C34U G58C has a yeast fitness of 0.551. With C24A C33U A57U U59G the yeast fitness was no more than 0.5. C24A C33U C34A A43U C46G gave a yeast fitness of no more than 0.5. With C24A C34U A40C G68C the yeast fitness was no more than 0.5. For C24A C34U G41A, the yeast fitness was no more than 0.5. For C24A C34U G52A, the yeast fitness was no more than 0.5. For C24A C46A, the yeast fitness was 1.01. C24A C46A A70C gave a yeast fitness of 0.851. C24A C46A G63A showed a yeast fitness of 0.793. C24A C46G U59C C62G showed a yeast fitness of 0.617. In the case of C24A C46G U59C C62U, the yeast fitness is reported as no more than 0.5. C24A C46U showed a yeast fitness of 1.1. Variant C24A C49A has a yeast fitness of 0.577. C24A C49A C61G gave a yeast fitness of no more than 0.5. C24A C49A G56C G68C showed a yeast fitness of no more than 0.5. For C24A C49G A69C, the yeast fitness was no more than 0.5. For C24A C49U C62U, the yeast fitness was 0.654. For C24A C49U U59G C62U A70G, the yeast fitness was no more than 0.5. In the case of C24A C55G, the yeast fitness is reported as 0.545. C24A C55G C60A showed a yeast fitness of no more than 0.5. With C24A C55G C60G the yeast fitness was 0.528.
